This is an account of results in ChEMBL document CHEMBL2010794, “Discovery of nor-seco himbacine analogs as thrombin receptor antagonists” (Bioorg Med Chem Lett, 2012).

Data set [1] can be described thus: Cmax in cynomolgus monkey at 1 mg/kg, po. The conditions noted are these: in vivo. The format is ADME, organism-based, Macaca fascicularis. Further details: dose 1 mg/kg, route oral. The method, boiled down: (§1)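 Full cynomolgus PK study: 1 mg/kg oral in 0.4% methylcellulose and 1 mg/kg intravenous in 20% HPBCD; AUC, oral Cmax, Tmax, half-life, Vd(ss) and clearance derived from plasma concentrations.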

Data set [2] can be described thus: Half life in cynomolgus monkey at 1 mg/kg, po and 1 mg/kg, iv. The format is ADME, organism-based, Macaca fascicularis. As to conditions: in vivo. The method, boiled down:
as §1

Data set [3] is described as follows: AUC (0 to 24 hrs) in cynomolgus monkey plasma at 1 mg/kg, po. The format is ADME, organism-based, Macaca fascicularis. Further details: time < 24 hr, dose 1 mg/kg, route oral.
Data set [4] is described as follows: Tmax in cynomolgus monkey at 1 mg/kg, po and 1 mg/kg, iv. As to conditions: in vivo. Format: ADME, organism-based, Macaca fascicularis. The method, boiled down:
as §1

The nature of data set [5]: Clearance in cynomolgus monkey at 1 mg/kg, po and 1 mg/kg, iv. The format is ADME, organism-based, Macaca fascicularis. The conditions noted are these: in vivo. In outline:
as §1

The subject of the next data set is Cynomolgus monkey. Description: Ex-vivo inhibition of PAR1 in cynomolgus monkey assessed as inhibition of haTRAP-induced platelet aggregation at 1 mg/kg, po at 24 hrs by aggregometry. Format: functional. As to conditions: Macaca fascicularis. In outline:
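Cynomolgus monkeys dosed orally in 20% PEG-HPBCD (hydrochloride salt for the 7a-hydroxy series); blood sampled at various times up to 24 h; haTRAP added to whole blood at 1 µM to trigger aggregation, measured by aggregometer; result given as % reduction in haTRAP-induced aggregation at the stated dose and time.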

The nature of data set [6]: Volume of distribution at steady state in cynomolgus monkey at 1 mg/kg, po and 1 mg/kg, iv. Format: ADME, organism-based, Macaca fascicularis. The conditions noted are these: in vivo, read-out: Vdss. The method, boiled down: as §1
Data set [7] is described as follows: Oral bioavailability in cynomolgus monkey at 1 mg/kg. The format is ADME, organism-based, Macaca fascicularis. The conditions noted are these: in vivo. In outline: as §1
Data set [8] in a line: AUC (0 to 24 hrs) in cynomolgus monkey at 1 mg/kg, po and 1 mg/kg, iv. As to conditions: plasma. The format is ADME, organism-based, Macaca fascicularis. In outline: as §1

The Cmax is the highest concentration seen after dosing. The half-life is the time needed for the level to fall by half in the phase considered. Broadly, the AUC(0-t) is exposure summed from dosing to a finite time, without extrapolation to infinity. The Tmax is the time at which the peak concentration occurs. By inhibition in vivo is commonly meant the relative decrease from the control value, in per cent. As usually defined, the bioavailability is the share of a dose that reaches the circulation, judged against a reference dose that is usually intravenous. Take `CC[C@H]1[C@H](/C=C/c2ccc(-c3ccccc3)cn2)[C@@H]2[C@@H](C)OC(=O)[C@]2(O)C[C@@H]1C.Cl`: the Cmax in data set [1] worked out at 397 ng/mL. In data set [2], this molecule showed a half-life of 10.7 h. The molecule also returned an AUC(0-t) at 24 h in data set [3] of 3820 ng·h/mL. Also, in data set [4], the Tmax is 1 h. The same molecule came in with a clearance in data set [5] of 3.3 mL/min/kg. Further, the inhibition in vivo at 1 mg/kg with Cynomolgus monkey came to 65%. Moreover, the Vd in data set [6] came to 1.5 L/kg. The molecule further came in with a bioavailability in [7] of 78%. The AUC(0-t) in [8] turned out to be 3980 ng·h/mL.
